The target of the test is Indolethylamine N-methyltransferase (Oryctolagus cuniculus, UniProt O97972). The experiment in a line: Inhibition of New Zealand white rabbit lung INMT using N-methyltryptamine as substrate after 60 to 90 mins by liquid scintillation counting in presence of S-methyl-[14C]adenosylmethionine. In short, it runs like this: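 Enzyme from male rabbit lung: homogenate in 0.15 M KCl with 10^-4 M DTT and EDTA, 50 000 g supernatant, 40-60% ammonium sulfate fraction dialysed (some runs further Sephadex G-150 purified). Incubation in potassium phosphate pH 7.9 with N-methyltryptamine and S-[methyl-14C]adenosylmethionine, test compound in water or 5% DMSO, 37 °C. Stopped with borate pH 10; 14C-DMT extracted into isoamyl alcohol.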

Structures are written as SMILES.

Results on one compound are retold here after BindingDB's records for doi:10.1021/jm00189a004 (1979).

Chain of Indolethylamine N-methyltransferase (O97972 whole entry): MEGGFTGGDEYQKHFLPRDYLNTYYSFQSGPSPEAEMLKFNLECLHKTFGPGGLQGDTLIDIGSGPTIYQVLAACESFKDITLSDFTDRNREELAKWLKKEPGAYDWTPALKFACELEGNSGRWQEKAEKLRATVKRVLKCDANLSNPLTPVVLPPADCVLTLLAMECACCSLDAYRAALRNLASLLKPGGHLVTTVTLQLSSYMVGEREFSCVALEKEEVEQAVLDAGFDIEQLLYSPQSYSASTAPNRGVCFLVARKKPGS

In the case of `C1CN=C2CCCN2C1`, the IC50 turned out to be 38.7 µM.

The IC50 is the concentration that inhibits the measured activity by half.
